What was measured:
[1] = system: VIE (5 strains), ATCC® MP-1™ panel; assay: MIC, extended VIE panel; assay type: cell-based, Enterococci; details: range over 5 strains, broth microdilution, 37 °C, 20 h
HEK293 cells = assay: MTT viability assay, HEK293; assay type: cell-based, human; details: 500 μg/mL, 48 h, relative to 1% (v/v) DMSO vehicle control; n = 3
Procedure, shortened: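 HEK293 cells were kept in DMEM with 10% (v/v) FBS, 1% (v/v) penicillin/streptomycin and 4.5 g/L glucose at 37 °C, 5% CO2, passaged tri-weekly. MTT viability was measured after test compound at 500 μg/mL and normalized to 1% (v/v) DMSO vehicle. The positive control was the cytotoxic peptide NaD1 at 50 μM. Three technical replicates were run, with unpaired two-tailed Student's t tests.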

acetyl-Lys-D-Ala-D-Lac = assay: Microscale thermophoresis binding, D-Ala-D-Lac tripeptide; details: MST, fluorescently labeled tripeptide, 25 °C; N = 3, ±S.D.; n.b.: no binding
Procedure, shortened: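 The tripeptide was labelled with an amine-reactive red NHS dye and mixed 1:1 with aqueous test compound (final 200 μM to 6.1 nM). Mixtures were incubated 5 min at 25 °C and read at 25 °C with 20% LED and 20% IR laser power (30 s on, 5 s off). The thermophoresis + T-jump signal from three independent runs was fitted to a single-site binding model.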

MurJ = assay: Native mass spectrometry, direct binding to MurJ; details: 3 µM compound added to MurJ
Procedure, shortened: (§1)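 Purified MurJ was buffer-exchanged into 200 mM ammonium acetate pH 8.0 with 2× critical micelle concentration LDAO and infused via gold-coated capillaries. Settings were capillary 1.1 kV, m/z 1,000–20,000, S-lens RF 100%, HCD 200 V, trapping gas 7.5, 200 °C, resolution 12,500, noise level 3, and no in-source dissociation.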

MurJ:lipid II complex = assay: Native mass spectrometry, MurJ:lipid II complex; assay type: binding; details: 5 µM MurJ with 3 µM lipid II, then 7 µM compound
Procedure, shortened: as §1

[2] = system: peptidoglycan precursors D-Ala-D-Lac; details: remodeling of peptidoglycan precursors from D-Ala-D-Ala to D-Ala-D-Lac; cited from earlier work

CN[C@H](CC(C)C)C(=O)N[C@H]1C(=O)N[C@@H](CC(N)=O)C(=O)N[C@H]2C(=O)N[C@H]3C(=O)N[C@H](C(=O)N[C@H](C(=O)O)c4cc(O)cc(O)c4-c4cc3ccc4O)[C@H](O)c3ccc(c(Cl)c3)Oc3cc2cc(c3O[C@@H]2O[C@H](CO)[C@@H](O)[C@H](O)[C@H]2O[C@H]2C[C@](C)(N)[C@H](O)[C@H](C)O2)Oc2ccc(cc2Cl)[C@H]1O [Vancomycin]
MIC, VIE (5 strains) [1]: 8 to 16 µg/mL | Viability of HEK293 cells (MTT) (HEK293 cells): significant decrease in the viability | KD, acetyl-Lys-D-Ala-D-Lac (acetyl-Lys-D-Ala-D-Lac): no binding was observed | Direct binding to MurJ (native mass spectra) (MurJ): no binding was observed | Ternary complex formation with MurJ:lipid II (native mass spectra) (MurJ:lipid II complex): expected ternary complex was formed | Reduction of vancomycin binding and antimicrobial activity [2]: 1,000 fold

Source: PMC10104512 (Proceedings of the National Academy of Sciences of the …, 2023)
